Results taken from ChEMBL document CHEMBL1138325, “Design, synthesis, in vitro, and in vivo characterization of phenylpiperazines and pyridinylpiperazines as potent and selective antagonists of the melanocortin-4 receptor” (J Med Chem, 2007).
Each block holds one compound with its values, some of them ahead of it.

How the values were obtained:
[1] = Apparent permeability from apical to basolateral side of Caco-2 cells; format: ADME, cell-based; conditions: human
Procedure, shortened: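 Caco-2 monolayer permeability, with Papp measured in the apical-to-basolateral direction.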

[2] = Ratio of drug level in brain to plasma in CD1 mouse at 5 mg/kg, iv after 4 hrs; format: ADME, organism-based; design: dose 5 mg/kg, route intravenous; conditions: brain and plasma, read-out: BPR
[3] = Cmax in CD1 mouse at 10 mg/kg, po after 6 hrs; format: ADME, organism-based; design: dose 10 mg/kg, route oral; conditions: in vivo
Procedure, shortened: (§1)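 CD-1 mice, three animals, dosed i.v. at 5 mg/kg and by oral gavage at 10 mg/kg. Plasma CL, Vd, t1/2, Cmax, Tmax, oral AUC and F% were derived. Brain concentrations and brain/plasma ratios at 1 and 4 h were taken from the i.v. dosing.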

[4] = target: Growth hormone secretagogue receptor type 1 (Homo sapiens, UniProt Q92847); assay: Agonist activity at GHSR; format: functional
[5] = Distribution coefficient, log D by shake flask method; format: physicochemical; conditions: octanol/water
Procedure, shortened: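 LogD measured by the shake-flask method; described elsewhere in the paper as lipophilicity at pH 7.4.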

[6] = AUC in CD1 mouse at 10 mg/kg, po; format: ADME, organism-based; design: dose 10 mg/kg, route oral; conditions: plasma; procedure, shortened: as §1
[7] = target: T1, Melanocortin receptor 4 (Homo sapiens, UniProt P32245); assay: Antagonist activity at human MC4R expressed in HEK293 cells assessed as inhibition of alpha-MSH-stimulated cAMP production; format: functional, cell-based
[8] = target: T1, Melanocortin receptor 4; assay: Displacement of [125I]NDPMSH from human MC4R expressed in HEK293 cells; format: cell-based
[9] = Half life in CD1 mouse at 5 mg/kg, iv; format: ADME, organism-based; design: dose 5 mg/kg, route intravenous; conditions: in vivo; procedure, shortened: as §1
[10] = Volume of distribution in CD1 mouse at 5 mg/kg, iv; format: ADME, organism-based; design: dose 5 mg/kg, route intravenous; conditions: in vivo
Procedure, shortened: (§2)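 CD-1 mice, three animals per route; single i.v. dose at 5 mg/kg and oral gavage at 10 mg/kg. Plasma PK parameters derived; brain concentrations and brain/plasma ratios taken from the i.v. dosing at 1 and 4 h.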

[11] = Drug level in CD1 mouse brain at 5 mg/kg, iv after 1 hr; format: ADME, organism-based; design: dose 5 mg/kg, route intravenous; conditions: read-out: Drug uptake; procedure, shortened: as §1
[12] = Drug level in CD1 mouse brain at 5 mg/kg, iv after 4 hrs; format: ADME, organism-based; design: dose 5 mg/kg, route intravenous; conditions: read-out: Drug uptake; procedure, shortened: as §1
[13] = Clearance in CD1 mouse at 5 mg/kg, iv; format: ADME, organism-based; design: dose 5 mg/kg, route intravenous; conditions: in vivo; procedure, shortened: as §1
[14] = Bioavailability in CD1 mouse at 10 mg/kg, po; format: ADME, organism-based; conditions: in vivo; procedure, shortened: as §1
[15] = Tmax in CD1 mouse at 10 mg/kg, po; format: ADME, organism-based; design: dose 10 mg/kg, route oral; conditions: in vivo; procedure, shortened: as §2
[16] = Ratio of drug level in brain to plasma in CD1 mouse at 5 mg/kg, iv after 1 hr; format: ADME, organism-based; design: dose 5 mg/kg, route intravenous; conditions: brain and plasma, read-out: BPR
[17] = Drug level in Sprague-Dawley rat brain at 10 mg/kg, po after 1 hr; format: ADME, organism-based; design: dose 10 mg/kg, route oral; conditions: read-out: Drug uptake
[18] = Drug level in Sprague-Dawley rat brain at 10 mg/kg, po after 4 hrs; format: ADME, organism-based; design: dose 10 mg/kg, route oral; conditions: read-out: Drug uptake
[19] = Clearance in Sprague-Dawley rat at 5 mg/kg, iv and 10 mg/kg, po; format: ADME, organism-based; conditions: in vivo
[20] = Cmax in Sprague-Dawley rat at 10 mg/kg, po; format: ADME, organism-based; design: dose 10 mg/kg, route oral; conditions: in vivo
[21] = AUC in Sprague-Dawley rat at 10 mg/kg, po; format: ADME, organism-based; design: dose 10 mg/kg, route oral; conditions: plasma
[22] = Tmax in Sprague-Dawley rat at 5 mg/kg, iv and 10 mg/kg, po; format: ADME, organism-based; conditions: in vivo
Procedure, shortened: (§3)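 Sprague–Dawley rats, three animals per route; i.v. dose 5 mg/kg and oral 10 mg/kg. Brain concentrations and brain/plasma ratios taken from the oral dosing at 1 and 4 h post-dose.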

[23] = Ratio of drug level in brain to plasma in Sprague-Dawley rat at 10 mg/kg, po after 1 hr; format: ADME, organism-based; design: dose 10 mg/kg, route oral; conditions: brain and plasma, read-out: BPR; procedure, shortened: as §3
[24] = Oral bioavailability in Sprague-Dawley rat at 10 mg/kg, po; format: ADME, organism-based; conditions: in vivo; procedure, shortened: as §3
[25] = Volume of distribution in Sprague-Dawley rat at 5 mg/kg, iv and 10 mg/kg, po; format: ADME, organism-based; conditions: in vivo; procedure, shortened: as §3
[26] = Half life in Sprague-Dawley rat at 5 mg/kg, iv and 10 mg/kg, po; format: ADME, organism-based; conditions: in vivo
[27] = Ratio of drug level in brain to plasma in Sprague-Dawley rat at 10 mg/kg, po after 4 hrs; format: ADME, organism-based; design: dose 10 mg/kg, route oral; conditions: brain and plasma, read-out: BPR; procedure, shortened: as §3
[28] = target: Melanocortin receptor 3 (Homo sapiens, UniProt P41968); assay: Displacement of [125I]NDPMSH from human MC3R expressed in HEK293 cells; format: cell-based
[29] = Volume of distribution in Sprague-Dawley rat at 2.5 mg/kg, iv and 10 mg/kg, po; format: ADME, organism-based; conditions: in vivo
Procedure, shortened: (§4)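 Sprague–Dawley rats, three animals per route; i.v. given at 2.5 mg/kg and oral at 10 mg/kg; plasma PK parameters calculated from these dosings.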

[30] = target: Melanocortin receptor 5 (Homo sapiens, UniProt P33032); assay: Displacement of [125I]NDPMSH from human MC5R expressed in HEK293 cells; format: cell-based
[31] = target: T2, Melanocyte-stimulating hormone receptor (Homo sapiens, UniProt Q01726); assay: Displacement of [125I]NDPMSH from human MC1R expressed in HEK293 cells; format: cell-based
Target sequence in this assay (Q01726 whole entry): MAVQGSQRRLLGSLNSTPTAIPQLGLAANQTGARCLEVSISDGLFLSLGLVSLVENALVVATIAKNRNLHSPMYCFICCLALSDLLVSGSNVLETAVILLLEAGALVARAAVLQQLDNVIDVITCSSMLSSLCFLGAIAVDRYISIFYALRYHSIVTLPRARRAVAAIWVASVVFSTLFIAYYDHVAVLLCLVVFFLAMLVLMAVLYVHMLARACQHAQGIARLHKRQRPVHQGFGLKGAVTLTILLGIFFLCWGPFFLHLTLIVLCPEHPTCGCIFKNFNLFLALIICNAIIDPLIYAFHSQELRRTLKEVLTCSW

[32] = Half life in Sprague-Dawley rat at 2.5 mg/kg, iv and 10 mg/kg, po; format: ADME, organism-based; conditions: in vivo
Procedure, shortened: (§5)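 Sprague–Dawley rats, three animals, dosed i.v. at 2.5 mg/kg and orally at 10 mg/kg. CL and t1/2 were derived from the plasma profile.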

[33] = Clearance in Sprague-Dawley rat at 2.5 mg/kg, iv and 10 mg/kg, po; format: ADME, organism-based; conditions: in vivo; procedure, shortened: as §5
[34] = Tmax in Sprague-Dawley rat at 2.5 mg/kg, iv and 10 mg/kg, po; format: ADME, organism-based; conditions: in vivo; procedure, shortened: as §4
[35] = target: T2, Melanocyte-stimulating hormone receptor; assay: Displacement of [125I]NDPMSH from human MC1R expressed in HEK293 cells at 10 uM; format: cell-based
Target sequence in this assay (Q01726 whole entry, looked up): as the sequence (Q01726 whole entry) above

T1 sequence (P32245 whole entry): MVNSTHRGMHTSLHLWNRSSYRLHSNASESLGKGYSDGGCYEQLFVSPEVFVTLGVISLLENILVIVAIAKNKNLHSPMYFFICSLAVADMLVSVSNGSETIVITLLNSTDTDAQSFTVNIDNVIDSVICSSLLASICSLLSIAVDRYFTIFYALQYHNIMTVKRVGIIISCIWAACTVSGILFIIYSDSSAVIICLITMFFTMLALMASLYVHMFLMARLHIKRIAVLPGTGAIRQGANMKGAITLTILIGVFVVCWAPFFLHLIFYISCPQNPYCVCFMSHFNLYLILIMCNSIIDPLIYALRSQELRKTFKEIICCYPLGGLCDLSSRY
Sequence of Melanocortin receptor 5 (P33032 whole entry): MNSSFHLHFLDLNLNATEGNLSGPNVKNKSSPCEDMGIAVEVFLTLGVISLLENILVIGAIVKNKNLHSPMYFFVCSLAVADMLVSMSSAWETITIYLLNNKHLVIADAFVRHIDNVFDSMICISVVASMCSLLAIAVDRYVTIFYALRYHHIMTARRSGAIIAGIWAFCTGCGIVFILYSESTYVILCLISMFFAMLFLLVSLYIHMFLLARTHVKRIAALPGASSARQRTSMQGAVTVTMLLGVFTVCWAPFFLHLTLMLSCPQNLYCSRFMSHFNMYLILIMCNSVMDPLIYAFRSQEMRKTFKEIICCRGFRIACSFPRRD
Sequence of Melanocortin receptor 3 (P41968 whole entry): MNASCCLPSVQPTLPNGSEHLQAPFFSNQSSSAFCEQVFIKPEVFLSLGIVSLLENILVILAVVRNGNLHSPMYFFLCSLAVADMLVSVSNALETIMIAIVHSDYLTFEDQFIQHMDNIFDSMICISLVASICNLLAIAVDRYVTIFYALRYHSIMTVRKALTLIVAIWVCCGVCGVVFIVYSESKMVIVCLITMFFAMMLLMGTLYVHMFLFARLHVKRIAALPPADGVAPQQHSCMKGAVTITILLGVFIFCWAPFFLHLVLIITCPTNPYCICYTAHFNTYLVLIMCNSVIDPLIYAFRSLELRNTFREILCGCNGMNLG
Sequence of Growth hormone secretagogue receptor type 1 (Q92847 whole entry): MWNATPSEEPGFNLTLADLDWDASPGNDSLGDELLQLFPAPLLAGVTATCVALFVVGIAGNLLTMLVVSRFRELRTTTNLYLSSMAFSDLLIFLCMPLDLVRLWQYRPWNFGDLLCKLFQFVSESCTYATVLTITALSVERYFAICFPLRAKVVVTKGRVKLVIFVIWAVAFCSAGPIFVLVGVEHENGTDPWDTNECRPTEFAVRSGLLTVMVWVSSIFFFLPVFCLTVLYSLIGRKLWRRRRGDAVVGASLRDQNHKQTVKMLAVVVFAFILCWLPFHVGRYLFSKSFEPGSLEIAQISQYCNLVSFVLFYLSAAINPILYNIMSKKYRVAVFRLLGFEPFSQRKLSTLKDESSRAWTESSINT

Papp A→B [1]: 1.8 ×10⁻⁶ cm/s
IC50 [7]: 570 nM
AUC [6]: 1760 ng·h/mL
Structure (SMILES): Cc1ccc(N2CCN(C(=O)[C@H](C)Cc3ccc(Cl)cc3)CC2)c([C@@H](N)CC(C)C)c1

Ki [8]: 890 nM
Structure (SMILES): CC(C)C[C@H](N)c1cccnc1N1CCN(C(=O)CCc2ccc(Cl)cc2Cl)CC1

Ki [8]: 260 nM
Structure (SMILES): CC(C)C[C@@H](N)c1cccnc1N1CCN(C(=O)CCc2ccc(Cl)cc2Cl)CC1

Ki [8]: 39 nM
Structure (SMILES): CC(C)C[C@H](NC(=O)CN)c1cccnc1N1CCN(C(=O)[C@H](C)Cc2ccc(Cl)cc2Cl)CC1

Ki [8]: 44 nM
Structure (SMILES): Cc1ccc([C@H](N)CC(C)C)c(N2CCN(C(=O)[C@H](C)Cc3ccc(Cl)cc3Cl)CC2)n1

half-life [9]: 5.2 h
Vd [10]: 16.8 L/kg
concentration at 1 h [11]: 35 ng/g
Kp at 4 h [2]: 0.15
Cmax [3]: 288 ng/mL
concentration at 4 h [12]: 14 ng/g
clearance [13]: 37.4 mL/min/kg
Ki [8]: 6 nM
AUC [6]: 551 ng·h/mL
bioavailability [14]: 12.6%
Tmax [15]: 0.5 h
Kp at 1 h [16]: 0.07
Structure (SMILES): CC(C)C[C@@H](NC(=O)CN)c1cccnc1N1CCN(C(=O)[C@H](C)Cc2ccc(Cl)cc2Cl)CC1

concentration at 1 h [17]: 15 ng/g
logD [5]: 3.3
Ki [28]: 3300 nM
concentration at 4 h [18]: 29 ng/g
Cmax [20]: 60 ng/mL
Vd [29]: 18.6 L/kg
IC50 [7]: 49 nM
AUC [21]: 517 ng·h/mL
Kp at 1 h [23]: 0.2
bioavailability [24]: 19.6%
Ki [30]: 1200 nM
Ki [31]: 6400 nM
Ki [8]: 2.5 nM
half-life [32]: 3.3 h
clearance [33]: 64.9 mL/min/kg
Tmax [34]: 2 h
Kp at 4 h [27]: 0.2
Structure (SMILES): Cc1ccc([C@@H](CC(C)C)NC(=O)CCN(C)C)c(N2CCN(C(=O)[C@H](C)Cc3ccc(Cl)cc3Cl)CC2)n1

Ki [8]: 36 nM
Structure (SMILES): CC(C)C[C@@H](N)c1cccnc1N1CCN(C(=O)C(C)Cc2ccc(Cl)cc2Cl)CC1 (stereo not given in full)

Further lines, the compound ahead of its results:

Structure (SMILES): CC(C)C[C@H](NCCN)c1cccc(F)c1N1CCN(C(=O)[C@@H](Cc2ccc(Cl)cc2Cl)N2CCCC2=O)CC1
Papp A→B [1]: 2 ×10⁻⁶ cm/s
Kp at 4 h [2]: 0.23
Cmax [3]: 552 ng/mL
Intrinsic activity [4]: 107%

Structure (SMILES): COc1cc(Cl)ccc1CC(C)C(=O)N1CCN(c2ccc(C(F)(F)F)cc2[C@@H](N)CC(C)C)CC1 (stereo not given in full)
logD [5]: 4.5
AUC [6]: 249 ng·h/mL

Structure (SMILES): CC(C)C[C@H](N)c1cc(C(F)(F)F)ccc1N1CCN(C(=O)CCc2ccc(Cl)cc2Cl)CC1
Ki [8]: 75 nM

Structure (SMILES): Cc1ccc(N2CCN(C(=O)[C@@H](Cc3ccc(Cl)cc3Cl)N3CCCC3=O)CC2)c([C@H](CC(C)C)NC(=O)CCN(C)C)c1
concentration at 1 h [17]: 1.5 ng/g
logD [5]: 3.9
concentration at 4 h [18]: 15 ng/g
clearance [19]: 38.7 mL/min/kg
Cmax [20]: 40 ng/mL
AUC [21]: 393 ng·h/mL
Tmax [22]: 4 h
Kp at 1 h [23]: 0.2
bioavailability [24]: 8.7%
Vd [25]: 8.8 L/kg
half-life [26]: 2.6 h
Kp at 4 h [27]: 0.3

Structure (SMILES): Cc1ccc(N2CCN(C(=O)[C@H](C)Cc3ccc(Cl)cc3)CC2)c([C@H](CC(C)C)NC(=O)CCN(C)C)c1
concentration at 1 h [17]: 12 ng/g
logD [5]: 2.4
Activity [35]: 34%
Ki [28]: 2800 nM
concentration at 4 h [18]: 36 ng/g
clearance [19]: 15 mL/min/kg
Cmax [20]: 196 ng/mL
IC50 [7]: 160 nM
AUC [21]: 2360 ng·h/mL
Tmax [22]: 5.3 h
Kp at 1 h [23]: 0.2
bioavailability [24]: 19%
Ki [30]: 710 nM
Ki [8]: 3.7 nM
Vd [25]: 4.1 L/kg
half-life [26]: 3.1 h
Kp at 4 h [27]: 0.3

Structure (SMILES): CC(C)C[C@H](NC(=O)CN)c1cc(C(F)(F)F)ccc1N1CCN(C(=O)CCc2ccc(Cl)cc2Cl)CC1
Activity [35]: 18%
AUC [6]: 687 ng·h/mL
